According to ChEMBL document CHEMBL3425420 (J Med Chem, 2015):
pKi: −log10 of the molar value.

Assays:
[1] = target: Bcl-2-like protein 1 (Homo sapiens, UniProt Q07817); experiment: Displacement of FITC-Bak-BH3 peptide from Bcl-xL (unknown origin) incubated for 1.5 hrs by FPA competition assay
Outline: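 Compounds were added as a 10-point, 3-fold serial dilution and incubated 1.5 h at room temperature. IC50 came from a four-parameter fit of the anisotropy change, was converted to Ki, and duplicate values were averaged.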

[2] = target: T1, Induced myeloid leukemia cell differentiation protein Mcl-1 (Homo sapiens, UniProt Q07820); experiment: Displacement of FITC-Bak-BH3 peptide from Mcl-1 (unknown origin) incubated for 1.5 hrs by FPA competition assay
[3] = target: Apoptosis regulator Bcl-2 (Homo sapiens, UniProt P10415); experiment: Displacement of FITC-Bak-BH3 peptide from Bcl-2 (unknown origin) incubated for 1.5 hrs by FPA competition assay
Outline: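 Compounds were added as a 10-point, 3-fold serial dilution and incubated 1.5 h at room temperature. The anisotropy change was fitted to a four-parameter variable-slope curve for IC50, converted to Ki, and duplicates were averaged.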

[4] = target: T1, Induced myeloid leukemia cell differentiation protein Mcl-1; experiment: Binding affinity to GST-tagged Mcl-1 (unknown origin) incubated for 60 mins by TR-FRET-binding affinity assay

Bcl-2-like protein 1, sequence (Q07817 whole entry): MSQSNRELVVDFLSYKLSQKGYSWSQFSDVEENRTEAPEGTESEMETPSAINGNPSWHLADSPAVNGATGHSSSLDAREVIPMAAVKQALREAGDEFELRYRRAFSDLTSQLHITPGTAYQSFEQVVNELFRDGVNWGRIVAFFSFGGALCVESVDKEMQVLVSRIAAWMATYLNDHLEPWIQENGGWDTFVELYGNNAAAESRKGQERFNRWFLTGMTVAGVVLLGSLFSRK
T1 sequence (Q07820 whole entry): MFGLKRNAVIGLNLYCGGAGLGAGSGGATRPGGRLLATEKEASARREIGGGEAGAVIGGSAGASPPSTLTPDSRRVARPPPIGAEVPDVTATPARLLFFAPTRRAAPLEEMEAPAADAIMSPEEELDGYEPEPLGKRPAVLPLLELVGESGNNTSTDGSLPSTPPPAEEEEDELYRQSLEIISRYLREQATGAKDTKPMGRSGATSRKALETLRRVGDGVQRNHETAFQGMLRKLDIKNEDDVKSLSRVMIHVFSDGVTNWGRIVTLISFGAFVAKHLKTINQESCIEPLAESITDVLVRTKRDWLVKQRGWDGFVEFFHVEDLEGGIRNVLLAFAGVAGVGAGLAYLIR
Apoptosis regulator Bcl-2, sequence (P10415 whole entry): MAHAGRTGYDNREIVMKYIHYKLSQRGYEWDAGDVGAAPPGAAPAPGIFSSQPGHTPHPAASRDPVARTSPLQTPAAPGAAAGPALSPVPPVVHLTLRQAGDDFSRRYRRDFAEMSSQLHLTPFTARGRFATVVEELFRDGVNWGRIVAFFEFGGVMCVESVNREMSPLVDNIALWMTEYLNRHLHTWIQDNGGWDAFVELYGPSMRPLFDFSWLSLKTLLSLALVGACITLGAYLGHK

Structure (SMILES) | pKi [1] | pKi [2] | pKi [3] | pKi [4]
O=C(O)c1c(CCCOc2cccc3c2CCCC3)c2cccc3c2n1CCS3 | 5.52 | 6.82 |  | 
Cc1c(C(=O)O)n2c3c(cccc13)CCC2 |  | 4.05 |  | 
O=C(O)c1c(CCOc2cccc3ccccc23)c2cccc3c2n1CCS3 |  | 5.52 |  | 
O=C(O)c1cc2ccccc2[nH]1 [INDOLE-2-CARBOXYLIC ACID] |  | < 3.00 |  | 
CC1Cn2c(C(=O)O)cc3cccc(c32)S1 (centres undefined) |  | 4.46 |  | 
Cc1cc(OCCCc2c(C(=O)O)n3c4c(cccc24)OCC3)cc(C)c1Cl |  | 7.19 |  | 
O=C(O)c1c(CCCOc2cccc3ccccc23)c2cccc3c2n1CCC3 | < 4.70 | 6.51 |  | 
Cc1c(C(=O)O)n2c3c(cccc13)SCC2 |  | 4.74 |  | 
Cc1cc(OCCCc2c(C(=O)O)n3c4c(cccc24)SCC3)cc(C)c1Cl | < 4.70 |  | 5.64 | 
Cc1cc(OCCCc2c(C(=O)O)n3c4c(c(Cl)ccc24)OCC3)cc(C)c1Cl | < 4.70 |  |  | 
O=C(O)c1c(CCCOc2cccc3ccccc23)c2cccc3c2n1CCCS3 | 5.13 | 6.77 | 5.00 | 
Cc1c(C(=O)O)n2c3c(cccc13)OCC2 |  | 4.74 |  | 
O=C(O)c1c(CCCOc2cccc3ccccc23)c2cccc3c2n1CCO3 | 5.72 | 6.96 |  | 
O=C(O)c1c(CCCOc2cccc3ccccc23)c2cccc3c2n1CCCS3(=O)=O | < 4.70 | 7.21 | 4.93 | 
O=C(O)c1c(CCCOc2cccc3ccccc23)c2cccc3c2n1CCC[S+]3[O-] (centres undefined) | < 4.70 | 7.13 | 4.80 | 
O=C(O)c1c(CCOc2cccc3ccccc23)c2cccc3c2n1CCC3 | < 4.70 | 5.40 |  | 
COCCCc1c(C(=O)O)n(CCN2CCOCC2)c2c(-c3c(C)nn(C)c3COc3ccc(N4CCN(S(=O)(=O)N(C)C)CC4)cc3)cccc12 |  |  |  | 9.34
Cc1cc(OCCCc2c(C(=O)O)n3c4c(cccc24)SCC3)ccc1Cl | < 4.70 | 6.68 | 5.20 | 
O=C(O)c1c(CCCOc2cccc3ccccc23)c2cccc3c2n1CCS3 | < 4.70 | 6.92 | 5.51 | 
Cc1cc(OCCCc2c(C(=O)O)n3c4c(c(Cl)ccc24)CCC3)cc(C)c1Cl | 5.28 | 8.52 |  | 
Cc1cc(OCCCc2c(C(=O)O)n3c4c(cccc24)CCC3)cc(C)c1Cl |  | 6.96 |  | 
O=C(O)c1cc2cccc3c2n1CCS3 |  | 4.29 |  | 
O=C(O)c1cc2cccc3c2n1CCC3 |  | 3.88 |  | 
O=C(O)c1c(CCCOc2ccc(Cl)c3ccccc23)c2cccc3c2n1CCS3 | 5.33 |  | 5.96 | 
O=C(O)c1c(CCCOc2ccc3c(c2)CCCC3)c2cccc3c2n1CCS3 | < 4.70 | 6.39 | 5.36 | 
O=C(O)c1c(CCOc2cccc3ccccc23)c2cccc3c2n1CCO3 | 4.90 | 5.80 |  | 
O=C(O)c1c(CCCOc2cccc3ccccc23)c2cccc3c2n1CCS3(=O)=O | < 4.70 | 7.06 |  | 
Cc1cc(OCCCc2c(C(=O)O)n3c4c(cccc24)SCCC3)cc(C)c1Cl | < 4.70 |  |  | 
